The record followed here is ChEMBL document CHEMBL1143542, “Structure-activity relationships of bivalent aminoglycosides and evaluation of their microbiological activities” (2005).

Molecules are shown by their SMILES. Values after ≈ are worked out from the molar mass of the structure shown.

Assay [1] concerns Pseudomonas aeruginosa. As to the kind of experiment: Minimum inhibitory concentration against Pseudomonas aeruginosa ATCC 27853. The class given is functional. Summed up: (§1)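 Broth microdilution following CLSI M100-S12. Stocks were 10 mg/mL in water, diluted in Mueller–Hinton broth to a top level of 128, then serially 2-fold in plates. Bacteria in cation-adjusted Mueller–Hinton broth were mixed 1:1 with drug and incubated 16–20 h at 35 °C. MIC was the lowest concentration with no visible growth. Run in duplicate with no-antibiotic and no-inoculum (sterility) controls.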

Assay [2] has as its system Pseudomonas aeruginosa. As to the kind of experiment: Susceptibility testing against Pseudomonas aeruginosa PAE_NUH21; S=Susceptible. The class given is functional.
Assay [3] concerns Pseudomonas aeruginosa. As to the kind of experiment: Susceptibility testing against Pseudomonas aeruginosa PAE_NUH25; S=Susceptible. Type of assay: functional.
Assay [4] has as its system Pseudomonas aeruginosa. In words: (§2) Susceptibility testing against Pseudomonas aeruginosa PAE_NUH04; R=Resistant. Type of assay: functional.
Assay [5] deals with Pseudomonas aeruginosa. As to the kind of experiment: Susceptibility testing against Pseudomonas aeruginosa PAE_NUH24; S=Susceptible. Type of assay: functional.
Assay [6] relates to Pseudomonas aeruginosa. In words: Susceptibility testing against Pseudomonas aeruginosa PAE_NUH18; S=Susceptible. Type of assay: functional.
The subject of assay [7] is Staphylococcus aureus. In words: In vitro minimum inhibitory concentration against Staphylococcus aureus MRSA 3359. Type of assay: functional. Summed up: as §1
Assay [8] has as its system Pseudomonas aeruginosa. In words: (§3) Susceptibility testing against Pseudomonas aeruginosa PAE_NUH01; R=Resistant. Type of assay: functional.
Assay [9] deals with Pseudomonas aeruginosa. As to the kind of experiment: (§4) Susceptibility testing against Pseudomonas aeruginosa PAE_NUH03; R=Resistant. The class given is functional.
In assay [10] the test system is Pseudomonas aeruginosa. As to the kind of experiment: Susceptibility testing against Pseudomonas aeruginosa PAE_NUH23; R=Resistant. Type of assay: functional.
In assay [11] the test system is Pseudomonas aeruginosa. In words: (§5) Susceptibility testing against Pseudomonas aeruginosa PAE_NUH17; S=Susceptible. The class given is functional.
The subject of assay [12] is Pseudomonas aeruginosa. As to the kind of experiment: Minimum inhibitory concentration against Pseudomonas aeruginosa ATCC 27853; Range is 0.25-1. Type of assay: functional.
Assay [13] has as its system Pseudomonas aeruginosa. In words: Susceptibility testing against Pseudomonas aeruginosa PAE_NUH19; S=Susceptible. Type of assay: functional.
Assay [14] concerns Staphylococcus aureus. As to the kind of experiment: In vitro minimum inhibitory concentration against Staphylococcus aureus ATCC 29213; Range is 0.12-1. The class given is functional.
In assay [15] the test system is Pseudomonas aeruginosa. In words: (§6) Susceptibility testing against Pseudomonas aeruginosa PAE_NUH05; R=Resistant. The class given is functional.
Assay [16] deals with Pseudomonas aeruginosa. In words: (§7) Susceptibility testing against Pseudomonas aeruginosa PAE_NUH02; R=Resistant. The class given is functional.
Assay [17] deals with Pseudomonas aeruginosa. In words: Susceptibility testing against Pseudomonas aeruginosa PAE_NUH22; S=Susceptible. The class given is functional.
Assay [18] deals with Pseudomonas aeruginosa. As to the kind of experiment: Minimum inhibitory concentration against Pseudomonas aeruginosa PAO-1; Range is 0.25-1. Type of assay: functional.
The subject of assay [19] is Pseudomonas aeruginosa. In words: (§8) Susceptibility testing against Pseudomonas aeruginosa PAE_NUH20; S=Susceptible. Type of assay: functional.
Assay [20] deals with Pseudomonas aeruginosa. As to the kind of experiment: (§9) Susceptibility testing against Pseudomonas aeruginosa PAE_NUH06; R=Resistant. Type of assay: functional.
The subject of the next assay is Escherichia coli. In words: In vitro minimum inhibitory concentration against Escherichia coli ATCC 25922; Range is 0.25-1. The class given is functional.
The next assay has as its system Enterococcus faecalis. In words: In vitro minimum inhibitory concentration against Enterococcus faecalis 29212; range is 8-32 ug/ml. The class given is functional. Summed up: as §1
For assay [21], the system named is Pseudomonas aeruginosa. In words: Susceptibility testing against Pseudomonas aeruginosa PAE_NUH07; S=Susceptible. The class given is functional. Summed up: (§10)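 Disk diffusion susceptibility profiling against a panel of empirically used antipseudomonal antibiotics. Each strain was categorised as susceptible (S) or intermediate (I).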
The subject of assay [22] is Pseudomonas aeruginosa. In words: Susceptibility testing against Pseudomonas aeruginosa PAE_NUH18; R=Resistant. The class given is functional, organism-based. Summed up:
(§11)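 Disk diffusion susceptibility profiling of P. aeruginosa reference and clinical isolates against empirically used antipseudomonal antibiotics. Each isolate was categorised as susceptible, intermediate or resistant.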

For assay [23], the system named is Pseudomonas aeruginosa. The description is as §5. Type of assay: functional, organism-based. Summed up: as §10
Assay [24] has as its system Pseudomonas aeruginosa. The assay is described as §8. The class given is functional, organism-based. The method, boiled down:
as §10

Assay [25] concerns Pseudomonas aeruginosa. As to the kind of experiment: Susceptibility testing against Pseudomonas aeruginosa PAE_NUH19; R=Resistant. The class given is functional, organism-based. The method, boiled down:
as §11

Assay [26] relates to Pseudomonas aeruginosa. The assay is described as §3. The class given is functional, organism-based. Summed up: as §11
The subject of assay [27] is Pseudomonas aeruginosa. The assay is described as §9. Type of assay: functional, organism-based. The method, boiled down:
as §11

Assay [28] relates to Pseudomonas aeruginosa. As to the kind of experiment: Susceptibility testing against Pseudomonas aeruginosa PAE_NUH24; I=Intermediate. Type of assay: functional, organism-based. The method, boiled down: as §11
For assay [29], the system named is Pseudomonas aeruginosa. As to the kind of experiment: Susceptibility testing against Pseudomonas aeruginosa ATCC 27853; R=Resistant. Type of assay: functional, organism-based. Summed up: as §11
For assay [30], the system named is Pseudomonas aeruginosa. The description is as §4. The class given is functional, organism-based. The method, boiled down:
as §11

Assay [31] concerns Pseudomonas aeruginosa. The description is as §2. The class given is functional, organism-based. Summed up: as §11
Assay [32] relates to Pseudomonas aeruginosa. In words: Susceptibility testing against Pseudomonas aeruginosa PAE_NUH23; I=Intermediate. Type of assay: functional, organism-based. The method, boiled down: as §11
Assay [33] relates to Pseudomonas aeruginosa. In words: Susceptibility testing against Pseudomonas aeruginosa PAE_NUH21; I=Intermediate. The class given is functional, organism-based. The method, boiled down: as §10
Assay [34] concerns Pseudomonas aeruginosa. In words: Susceptibility testing against Pseudomonas aeruginosa PAE_NUH07; R=Resistant. The class given is functional, organism-based. Summed up: as §11
The test system of assay [35] is Pseudomonas aeruginosa. The assay is described as §6. Type of assay: functional, organism-based. Summed up:
as §11

The test system of assay [36] is Pseudomonas aeruginosa. Described as §7. Type of assay: functional, organism-based. The method, boiled down: as §11
Assay [37] concerns Pseudomonas aeruginosa. As to the kind of experiment: Susceptibility testing against Pseudomonas aeruginosa PAE_NUH25; R=Resistant. The class given is functional, organism-based. The method, boiled down: as §11
Assay [38] has as its system Pseudomonas aeruginosa. In words: Susceptibility testing against Pseudomonas aeruginosa PAE_NUH22; I=Intermediate. Type of assay: functional, organism-based. The method, boiled down: as §10

With `NC[C@H]1O[C@H](O[C@H]2[C@H](O)[C@@H](O[C@H]3O[C@H](CO)[C@@H](O)[C@H](N)[C@H]3O)[C@H](N)C[C@@H]2N)[C@H](N)C[C@@H]1O` [TOBRAMYCIN], the MIC (in general, the least concentration at which growth counts as inhibited) with Pseudomonas aeruginosa [1] turned out to be 1 µg/mL (≈ 2.14 µM); against Pseudomonas aeruginosa [2], 1 µg/mL (≈ 2.14 µM); against Pseudomonas aeruginosa [3], 0.5 µg/mL (≈ 1.07 µM); in the assay on Pseudomonas aeruginosa [4] it was 100 µg/mL (≈ 214 µM); with Pseudomonas aeruginosa [5], 1 µg/mL (≈ 2.14 µM); against Pseudomonas aeruginosa [6] it was 0.5 µg/mL (≈ 1.07 µM). The minimum inhibitory concentration (MIC) against Staphylococcus aureus [7] was more than 64 µg/mL; with Pseudomonas aeruginosa [8] it was more than 200 µg/mL; against Pseudomonas aeruginosa [9] it was 50 µg/mL (≈ 107 µM); with Pseudomonas aeruginosa [10], more than 32 µg/mL; with Pseudomonas aeruginosa [11], 1 µg/mL (≈ 2.14 µM); in the assay with Pseudomonas aeruginosa [12], 1 µg/mL (≈ 2.14 µM). Besides, the MIC turned out to be 0.5 µg/mL (≈ 1.07 µM) in the assay on Pseudomonas aeruginosa [13]; 1 µg/mL (≈ 2.14 µM) in the assay on Staphylococcus aureus [14]; 100 µg/mL (≈ 214 µM) in the assay on Pseudomonas aeruginosa [15]; 50 µg/mL (≈ 107 µM) against Pseudomonas aeruginosa [16]; 0.25 µg/mL (≈ 0.535 µM) against Pseudomonas aeruginosa [17]; 1 µg/mL (≈ 2.14 µM) against Pseudomonas aeruginosa [18]. Moreover, the minimal inhibitory concentration (MIC) in the assay on Pseudomonas aeruginosa [19] was 2 µg/mL (≈ 4.28 µM); against Pseudomonas aeruginosa [20], 100 µg/mL (≈ 214 µM); with Escherichia coli it was 1 µg/mL (≈ 2.14 µM); with Enterococcus faecalis, 32 µg/mL (≈ 68.4 µM); against Pseudomonas aeruginosa [21], 6.3 µg/mL (≈ 13.5 µM).
For the compound `O=C(N[C@H](CO)[C@H](O)c1ccc([N+](=O)[O-])cc1)C(Cl)Cl`, the Activity result was “Resistant” in the assay on Pseudomonas aeruginosa [22]; “Susceptible” in the assay with Pseudomonas aeruginosa [23]; “Susceptible” in the assay with Pseudomonas aeruginosa [24]; “Resistant” in the assay on Pseudomonas aeruginosa [25]; “Resistant” in the assay with Pseudomonas aeruginosa [26]; “Resistant” with Pseudomonas aeruginosa [27]. Besides, the Activity result in the assay with Pseudomonas aeruginosa [28] is “I”; in the assay with Pseudomonas aeruginosa [29], “Resistant”; in the assay with Pseudomonas aeruginosa [30] it was “Resistant”; in the assay on Pseudomonas aeruginosa [31], “Resistant”; in the assay with Pseudomonas aeruginosa [32] it was “I”; in the assay on Pseudomonas aeruginosa [33] it was “I”. Further, the Activity entry with Pseudomonas aeruginosa [34] is reported as “Resistant”; in the assay with Pseudomonas aeruginosa [35], “Resistant”; in the assay with Pseudomonas aeruginosa [36], “Resistant”; in the assay with Pseudomonas aeruginosa [37], “Resistant”; in the assay on Pseudomonas aeruginosa [38] it was “I”.
